Key:
Cannabinoid receptor 1 = Cannabinoid receptor 1 (Homo sapiens, UniProt P21554); test: biochemical; assay type: cell-based, HEK293
Cannabinoid receptor 2 = Cannabinoid receptor 2 (Homo sapiens, UniProt P34972); test: Displacement of [3H]CP-55940 from human recombinant CB2 receptor expressed in HEK293 cells; assay type: cell-based
Homo sapiens = species: Homo sapiens; test: Selectivity for human CB2 over human CB1
Mus musculus [1] = test: Effect on Swiss Albino mouse assessed as licking latency time at 0.06 mg/kg, po after 15 mins by hot plate test; assay type: functional
Mus musculus [2] = test: Effect on Swiss Albino mouse assessed as licking latency time at 0.06 mg/kg, po after 30 mins by hot plate test; assay type: functional
Mus musculus [3] = test: Effect on Swiss Albino mouse assessed as licking latency time at 0.06 mg/kg, po after 45 mins by hot plate test; assay type: functional
Mus musculus [4] = test: Antinociceptive activity in Swiss Albino mouse assessed as licking latency time at 10 mg/kg, po after 15 mins by hot plate test; assay type: functional
Method in brief: (§1)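 Mice held at 22 ± 1 °C on a 12 h light/dark cycle and given oral doses in CMC vehicle. In the hot-plate test the container was kept at 52.5 ± 0.1 °C and the endpoint was licking of the fore or hind paws, timed before dosing and after it. Pretest scorers below 12 s or above 18 s were rejected. Cut-off 45 s. AM630 0.6 mg/kg po given simultaneously. Mean ± SEM, ANOVA with Fisher PLSD, P<0.05.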

Mus musculus [5] = test: Antinociceptive activity in Swiss Albino mouse assessed as licking latency time at 10 mg/kg, po after 30 mins by hot plate test; assay type: functional
Method in brief: as §1

Mus musculus [6] = test: Antinociceptive activity in Swiss Albino mouse assessed as licking latency time at 10 mg/kg, po after 45 mins by hot plate test; assay type: functional
Method in brief: as §1

Mus musculus [7] = test: Antinociceptive activity in Swiss Albino mouse assessed as licking latency time at 30 mg/kg, po after 15 mins by hot plate test; assay type: functional
Method in brief: as §1

Mus musculus [8] = test: Antinociceptive activity in Swiss Albino mouse assessed as licking latency time at 30 mg/kg, po after 30 mins by hot plate test; assay type: functional
Method in brief: as §1

Mus musculus [9] = test: Antinociceptive activity in Swiss Albino mouse assessed as licking latency time at 30 mg/kg, po after 45 mins by hot plate test; assay type: functional
Method in brief: as §1

Mus musculus [10] = test: Antinociceptive activity in Swiss Albino mouse assessed as licking latency time at 50 mg/kg, po after 15 mins by hot plate test; assay type: functional
Method in brief: as §1

Mus musculus [11] = test: Antinociceptive activity in Swiss Albino mouse assessed as licking latency time at 50 mg/kg, po after 30 mins by hot plate test; assay type: functional
Method in brief: as §1

Mus musculus [12] = test: Antinociceptive activity in Swiss Albino mouse assessed as licking latency time at 50 mg/kg, po after 45 mins by hot plate test; assay type: functional
Method in brief: as §1

Mus musculus [13] = test: Antinociceptive activity in Swiss Albino mouse assessed as licking latency time at 50 mg/kg, po in presence of CB2 antagonist AM630 after 15 mins; assay type: functional
Method in brief: as §1

Mus musculus [14] = test: Antinociceptive activity in Swiss Albino mouse assessed as licking latency time at 50 mg/kg, po in presence of CB2 antagonist AM630 after 30 mins; assay type: functional
Method in brief: as §1

Mus musculus [15] = test: Antinociceptive activity in Swiss Albino mouse assessed as licking latency time at 50 mg/kg, po in presence of CB2 antagonist AM630 after 45 mins; assay type: functional
Method in brief: as §1

Mus musculus [16] = test: Effect on motor coordination in Swiss Albino mouse at 50 mg/kg, po after 15 mins by rotarod test; assay type: organism-based; design: dose 50 mg/kg, route oral; details: in vivo, 0.25 h
Method in brief: (§2)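 Mice were dosed orally in CMC vehicle and tested on a rotarod with a 3 cm diameter non-slip rotating rod, counting falls before dosing and at 15, 30 and 45 min after. Pretest scorers below 3 or above 6 falls were rejected. Ten mice per group. Mean ± SEM, ANOVA with Fisher PLSD, P<0.05.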

Mus musculus [17] = test: Effect on motor coordination in Swiss Albino mouse at 50 mg/kg, po after 30 mins by rotarod test; assay type: organism-based; design: dose 50 mg/kg, route oral; details: in vivo, 0.5 h
Method in brief: as §2

Mus musculus [18] = test: Effect on motor coordination in Swiss Albino mouse at 50 mg/kg, po after 45 mins by rotarod test; assay type: organism-based; design: dose 50 mg/kg, route oral; details: in vivo, 0.75 h
Method in brief: as §2

Chain of Cannabinoid receptor 2 (P34972 whole entry): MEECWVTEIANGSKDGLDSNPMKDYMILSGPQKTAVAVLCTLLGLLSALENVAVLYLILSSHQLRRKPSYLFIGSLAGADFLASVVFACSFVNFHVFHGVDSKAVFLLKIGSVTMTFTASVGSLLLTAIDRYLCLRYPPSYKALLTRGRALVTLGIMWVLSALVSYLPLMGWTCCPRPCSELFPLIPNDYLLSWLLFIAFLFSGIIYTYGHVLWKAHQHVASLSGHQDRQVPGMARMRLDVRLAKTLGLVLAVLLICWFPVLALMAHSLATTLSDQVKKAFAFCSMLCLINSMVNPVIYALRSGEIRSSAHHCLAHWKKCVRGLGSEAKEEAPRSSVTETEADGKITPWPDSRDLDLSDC
Chain of Cannabinoid receptor 1 (P21554 whole entry): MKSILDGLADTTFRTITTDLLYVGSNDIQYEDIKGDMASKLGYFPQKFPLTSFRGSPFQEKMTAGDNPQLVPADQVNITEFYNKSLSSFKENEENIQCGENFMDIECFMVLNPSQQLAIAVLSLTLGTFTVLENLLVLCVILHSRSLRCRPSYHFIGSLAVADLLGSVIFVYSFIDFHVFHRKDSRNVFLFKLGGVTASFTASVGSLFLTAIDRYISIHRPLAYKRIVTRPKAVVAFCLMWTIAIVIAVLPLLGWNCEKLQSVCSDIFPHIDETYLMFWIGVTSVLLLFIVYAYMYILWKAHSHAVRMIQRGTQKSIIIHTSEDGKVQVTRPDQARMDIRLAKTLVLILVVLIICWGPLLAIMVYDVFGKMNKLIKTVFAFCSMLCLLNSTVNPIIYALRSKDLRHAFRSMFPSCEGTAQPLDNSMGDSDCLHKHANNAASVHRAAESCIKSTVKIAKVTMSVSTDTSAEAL

| SMILES | Ki (Cannabinoid receptor 1) [nM] | Ki (Cannabinoid receptor 2) [nM] | Ratio Ki (Homo sapiens) | further results |
| --- | --- | --- | --- | --- |
| Nc1ccc2c(=O)cc(C(=O)NC3CCCCC3)n(Cc3ccccc3)c2n1 | 5600 | 7900 | 0.71 |  |
| COc1ccc2c(=O)c(C(=O)NC3CCCCC3)cn(Cc3ccccc3)c2n1 | 560 | 11 | 51 | Activity (Mus musculus [1]): 16.6 s; Activity (Mus musculus [2]): 18 s; Activity (Mus musculus [3]): 16.3 s; Activity (Mus musculus [4]): 17.1 s; Activity (Mus musculus [5]): 18.5 s; Activity (Mus musculus [6]): 16.7 s; Activity (Mus musculus [7]): 16.6 s; Activity (Mus musculus [8]): 19.5 s; Activity (Mus musculus [9]): 17.4 s; Activity (Mus musculus [10]): 19.2 s; Activity (Mus musculus [11]): 22.5 s; Activity (Mus musculus [12]): 18.2 s; Activity (Mus musculus [13]): 18.1 s; Activity (Mus musculus [14]): 19.2 s; Activity (Mus musculus [15]): 17.6 s; Activity (Mus musculus [16]): 0.7; Activity (Mus musculus [17]): 0.2; Activity (Mus musculus [18]): 0.2 |
| COc1ccc2c(=O)c(C(=O)NC3CCCCC3)cn(Cc3ccccc3)c2c1 |  | 79 |  |  |
| O=c1c2cn(Cc3ccccc3)c3cc(Cl)ccc3c-2nn1C1CCCCC1 | 560 | 1640 | 0.34 |  |
| CCCCCCC(C)(C)c1cc(O)c2c(c1)OC(C)(C)[C@@H]1CC=C(CO)C[C@@H]21 | 0.18 |  |  |  |
| O=C(NC1CCCCCC1)c1cn(CCN2CCOCC2)c2ccccc2c1=O | 290 | 28 | 10.3 |  |
| CCCCC/C=C\C/C=C\C/C=C\C/C=C\CCCC(=O)NCCCl | 5.3 | 95 | 0.06 |  |
| O=c1c2cn(CCN3CCOCC3)c3ccccc3c-2nn1-c1ccccc1 | 2800 | 2280 | 1.2 |  |
| COc1ccc(C(=O)c2c(C)n(CCN3CCOCC3)c3cc(I)ccc23)cc1 |  | 36 |  |  |
| CN(C)c1ccc2c(=O)c(C(=O)NC3CCCCC3)cn(CCN3CCOCC3)c2n1 | > 5600 | 94 |  |  |
| O=c1c2cn(Cc3ccccc3)c3ccccc3c-2nn1C1CCCCC1 | 620 | 790 | 0.78 |  |
| COc1ccc2c(=O)c(C(=O)NC3CCCCC3)cn(CCN3CCOCC3)c2c1 | 2920 | 79 | 37 |  |
| O=c1c2cn(CCN3CCOCC3)c3ccccc3c-2nn1C1CCCCC1 | > 5600 | > 7900 |  |  |
| O=C(NC1CCCCCC1)c1cn(Cc2ccccc2)c2ccccc2c1=O | 17 | 6.4 | 2.6 |  |

Source: ChEMBL document CHEMBL1140571, “New 1,8-naphthyridine and quinoline derivatives as CB2 selective agonists” (Bioorg Med Chem Lett, 2007)
